ChEMBL document CHEMBL2380254, “Optimization of tocotrienols as antiproliferative and antimigratory leads” (Eur J Med Chem, 2013)

Legend:
Assay type in all cases: functional
MDA-MB-468 [1] = experiment: Growth inhibition of human MDA-MB-468 cells assessed as cell growth at 10 uM after 48 hrs by sulforhodamine B assay; details: MDA-MB-468, 48 h, read-out: Activity
Summary of the method: (§1)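 Single-dose NCI-60 screen: adherent cells in RPMI 1640 with 5% FBS were exposed to 10 µM for 48 h at 37 °C after a 24 h preincubation. They were fixed in situ with cold TCA (10% final), stained with 0.4% SRB in 1% acetic acid, solubilized in 10 mM Tris base, and read at 515 nm. Percent growth was taken relative to time-zero and control plates.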

ACHN = experiment: Growth inhibition of human ACHN cells assessed as cell growth at 10 uM after 48 hrs by sulforhodamine B assay; details: read-out: Activity
Summary of the method: (§2)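 NCI-60 single-dose screen at 10 µM: cells in RPMI 1640 with 5% FBS, preincubated 24 h, then exposed 48 h at 37 °C. TCA fixation (16% final for suspension cells), SRB staining, absorbance 515 nm. Percent growth relative to time-zero and untreated control plates; negative values indicate cell kill.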

786-0 [2] = experiment: Growth inhibition of human 786-0 cells assessed as cell growth at 10 uM after 48 hrs by sulforhodamine B assay; details: 786-0, 48 h, read-out: Activity; summary of the method: as §2
OVCAR-5 [3] = experiment: Growth inhibition of human OVCAR5 cells assessed as cell growth at 10 uM after 48 hrs by sulforhodamine B assay; details: OVCAR-5, 48 h, read-out: Activity; summary of the method: as §1
UACC-62 = experiment: Growth inhibition of human UACC62 cells assessed as cell growth at 10 uM after 48 hrs by sulforhodamine B assay; details: UACC-62, 48 h, read-out: Activity
Summary of the method: (§3)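 Single-dose NCI-60 test at 10 µM. Cells were grown in RPMI 1640 with 5% FBS and 2 mM L-glutamine, preincubated 24 h, with T0 plates TCA-fixed. Exposure was 48 h at 37 °C, 5% CO2. Cells were fixed with cold TCA (final 10%, 4 °C, 60 min), stained with SRB and read at 515 nm. Percent growth was taken relative to T0 and untreated control; negative values denote cell kill.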

UACC-257 = experiment: Growth inhibition of human UACC257 cells assessed as cell growth at 10 uM after 48 hrs by sulforhodamine B assay; details: UACC-257, 48 h, read-out: Activity; summary of the method: as §3
SK-MEL-5 = experiment: Growth inhibition of human SK-MEL-5 cells assessed as cell growth at 10 uM after 48 hrs by sulforhodamine B assay; details: SK-MEL-5, 48 h, read-out: Activity; summary of the method: as §1
SK-MEL-28 = experiment: Growth inhibition of human SK-MEL-28 cells assessed as cell growth at 10 uM after 48 hrs by sulforhodamine B assay; details: SK-MEL-28, 48 h, read-out: Activity; summary of the method: as §1
LOX IMVI = experiment: Growth inhibition of human LOXIMVI cells assessed as cell growth at 10 uM after 48 hrs by sulforhodamine B assay; details: read-out: Activity; summary of the method: as §2
SNB-75 = experiment: Growth inhibition of human SNB75 cells assessed as cell growth at 10 uM after 48 hrs by sulforhodamine B assay; details: SNB-75, 48 h, read-out: Activity; summary of the method: as §3
SF-268 = experiment: Growth inhibition of human SF268 cells assessed as cell growth at 10 uM after 48 hrs by sulforhodamine B assay; details: SF-268, 48 h, read-out: Activity; summary of the method: as §1
HCT-15 = experiment: Growth inhibition of human HCT15 cells assessed as cell growth at 10 uM after 48 hrs by sulforhodamine B assay; details: HCT-15, 48 h, read-out: Activity; summary of the method: as §2
NCI-H522 = experiment: Growth inhibition of human NCI-H522 cells assessed as cell growth at 10 uM after 48 hrs by sulforhodamine B assay; details: NCI-H522, 48 h, read-out: Activity; summary of the method: as §1
MDA-MB-468 [4] = experiment: Growth inhibition of human MDA-MB-468 cells after 48 hrs by sulforhodamine B assay; details: MDA-MB-468, 48 h
Summary of the method: (§4)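 NCI-60 panel cells grown in RPMI 1640 with 5% FBS and 2 mM L-glutamine, seeded at 5000–40,000 cells/well and preincubated 24 h. Five 10-fold dilutions (0.001–100 µM) from DMSO stocks were added for 48 h at 37 °C. Adherent cells were fixed with cold TCA (10% final) for 60 min at 4 °C, stained with 0.4% SRB, and read at 515 nm. GI50 was set where 100×(T−T0)/(C−T0)=50.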

T47D = experiment: Growth inhibition of human T47D cells after 48 hrs by sulforhodamine B assay
Summary of the method: (§5)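 NCI-60 five-dose screen. Cells were grown in RPMI 1640 with 5% FBS and 2 mM L-glutamine, plated at 5000–40,000 cells/well and incubated 24 h before dosing, with T0 plates TCA-fixed. DMSO stocks were diluted to doses of […] and exposed 48 h at 37 °C, 5% CO2. Cells were fixed with cold TCA (final 10%, 60 min, 4 °C), stained with 0.4% SRB in 1% acetic acid for 10 min, solubilized in 10 mM trizma base and read at 515 nm. GI50 is where 100×(T−T0)/(C−T0)=50.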

PC-3 = experiment: Growth inhibition of human PC3 cells after 48 hrs by sulforhodamine B assay; details: PC-3, 48 h; summary of the method: as §4
TK-10 = experiment: Growth inhibition of human TK10 cells after 48 hrs by sulforhodamine B assay; details: TK-10, 48 h; summary of the method: as §5
A498 = experiment: Growth inhibition of human A498 cells after 48 hrs by sulforhodamine B assay; details: A498, 48 h
Summary of the method: (§6)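 NCI-60 screen: cells in RPMI 1640 with 5% FBS and 2 mM glutamine, 5000–40,000 cells/well, preincubated 24 h. Five concentrations (10-fold dilutions; 100 to 0.001 µM) applied for 48 h at 37 °C. TCA fixation, SRB stain, absorbance at 515 nm. Time-zero plates included; GI50 where 100×(T−T0)/(C−T0)=50.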

786-0 [5] = experiment: Growth inhibition of human 786-0 cells after 48 hrs by sulforhodamine B assay; details: 786-0, 48 h; summary of the method: as §6
OVCAR-5 [6] = experiment: Growth inhibition of human OVCAR5 cells after 48 hrs by sulforhodamine B assay; details: OVCAR-5, 48 h; summary of the method: as §4
SF-539 = experiment: Growth inhibition of human SF539 cells after 48 hrs by sulforhodamine B assay; details: SF-539, 48 h; summary of the method: as §4
KM12 = experiment: Growth inhibition of human KM12 cells after 48 hrs by sulforhodamine B assay; details: KM12, 48 h; summary of the method: as §6
NCI-H23 = experiment: Growth inhibition of human NCI-H23 cells after 48 hrs by sulforhodamine B assay; details: NCI-H23, 48 h; summary of the method: as §4
RPMI-8226 = experiment: Growth inhibition of human RPMI8226 cells after 48 hrs by sulforhodamine B assay; details: RPMI-8226, 48 h
Summary of the method: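 NCI-60 suspension lines in RPMI 1640 with 5% FBS and 2 mM L-glutamine, preincubated 24 h. A five-concentration 10-fold series (0.001–100 µM) was given for 48 h at 37 °C. Settled cells were fixed with 80% TCA (16% final), stained with SRB, and read at 515 nm. GI50 was taken where 100×(T−T0)/(C−T0)=50, with T0 plates fixed at drug addition.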

| SMILES | growth at 10 µM (MDA-MB-468 [1]) [%] | growth at 10 µM (ACHN) [%] | growth at 10 µM (786-0 [2]) [%] | growth at 10 µM (OVCAR-5 [3]) [%] | growth at 10 µM (UACC-62) [%] | growth at 10 µM (UACC-257) [%] | growth at 10 µM (SK-MEL-5) [%] | growth at 10 µM (SK-MEL-28) [%] | growth at 10 µM (LOX IMVI) [%] | growth at 10 µM (SNB-75) [%] | growth at 10 µM (SF-268) [%] | growth at 10 µM (HCT-15) [%] | growth at 10 µM (NCI-H522) [%] | GI50 (MDA-MB-468 [4]) [µM] | GI50 (T47D) [µM] | GI50 (PC-3) [µM] | GI50 (TK-10) [µM] | GI50 (A498) [µM] | GI50 (786-0 [5]) [µM] | GI50 (OVCAR-5 [6]) [µM] | also measured |
| --- | --- | --- | --- | --- | --- | --- | --- | --- | --- | --- | --- | --- | --- | --- | --- | --- | --- | --- | --- | --- | --- |
| CC(C)=CCC/C(C)=C/CC/C(C)=C/CC[C@]1(C)CCc2c3c(c(C)c(C)c2O1)OCN(CCCCCCO)C3 | -46.7 | 68.6 | 33.7 | 39 | 86.7 | 104 | 95.2 | 63.1 | -88.4 | 62.8 | 26 | 38.4 | 68.3 | 2.61 | 2.84 | 2.52 | 3.01 | 2.59 | 2.79 | 2.76 | GI50 (SF-539): 3.15 µM; GI50 (KM12): 2.84 µM; GI50 (NCI-H23): 2.84 µM; GI50 (RPMI-8226): 3.36 µM |
| CC(C)=CCC/C(C)=C/CC/C(C)=C/CC[C@]1(C)CCc2c3c(cc(C)c2O1)OCN(C1CCN(Cc2ccccc2)CC1)C3 | 0.33 | 83.2 | 24.1 | 79 | 93.6 | 93 | 110 | 60 | -47.4 | 62.5 | 12.9 | 86.4 | -24.9 | 1.41 | 2.18 | 0.581 | 1.71 | 1.31 | 1.52 | 2.17 | GI50 (SF-539): 1.83 µM; GI50 (KM12): 0.699 µM; GI50 (NCI-H23): 1.51 µM; GI50 (RPMI-8226): 0.324 µM |
| CC(C)=CCC/C(C)=C/CC/C(C)=C/CC[C@]1(C)CCc2c3c(c(C)c(C)c2O1)OCN(CCCCCCCCO)C3 | -12.6 | 79.6 | 59.8 | 72.8 | 93.1 | 119 | 83.7 | 82.9 | -80.1 | 74.3 | 54.9 | 75.3 | 30.9 | 2.57 | 3.03 | 2.37 | 3.41 | 2.32 | 2.72 | 2.83 | GI50 (SF-539): 3.29 µM; GI50 (KM12): 2.93 µM; GI50 (NCI-H23): 3.16 µM; GI50 (RPMI-8226): 3.13 µM |
| CC(C)=CCC/C(C)=C/CC/C(C)=C/CC[C@]1(C)CCc2c3c(cc(C)c2O1)OCN(CCCCO)C3 | -63.2 | -57.1 | -49.2 | 6.91 | 68.5 | 98.1 | 37.1 | 0.63 | 100 | 41.5 | -70.5 | -53.9 | 48.5 | 15.1 | 16.4 | 16.2 | 15.4 | 14.8 | 15.5 | 17.3 | GI50 (SF-539): 19.1 µM; GI50 (KM12): 11.9 µM; GI50 (NCI-H23): 17.5 µM; GI50 (RPMI-8226): 20.4 µM |
| CC(C)=CCC/C(C)=C/CC/C(C)=C/CC[C@]1(C)CCc2c3c(c(C)c(C)c2O1)OCN(CCCCCO)C3 | 87.4 | 101 | 90.2 | 94.4 | 99.2 | 110 | 108 | 99.7 | 40.2 | 70 | 75.9 | 105 | 84.8 | 4.14 | 6.17 | 5.71 | 5.98 | 5.76 | 6.47 | 5.93 | GI50 (SF-539): 6.26 µM; GI50 (KM12): 7.41 µM; GI50 (NCI-H23): 6.67 µM; GI50 (RPMI-8226): 9.91 µM |
| COc1ccc(CCN2COc3cc(C)c4c(c3C2)CC[C@@](C)(CC/C=C(\C)CC/C=C(\C)CCC=C(C)C)O4)cc1OC | -25.4 | 75.7 | 49.3 | 42.7 | 91.7 | 71.8 | 90 | -55.6 | -77.7 | 45.2 | -75.2 | 57.4 | -45.8 | 1.46 | 1.94 | 1.87 | 3.08 | 1.8 | 1.78 | 1.86 | GI50 (SF-539): 1.96 µM; GI50 (KM12): 2.07 µM; GI50 (NCI-H23): 1.85 µM; GI50 (RPMI-8226): 3.07 µM |
| CC(C)=CCC/C(C)=C/CC/C(C)=C/CC[C@]1(C)CCc2c3c(cc(C)c2O1)OCN(CCCCCO)C3 | 43 | 81.6 | 81.2 | 87.3 | 93.2 | 83.8 | 83.9 | 34.7 | -0.88 | 74.8 | 48.5 | 62.3 | 4.69 | 4.14 | 6.17 | 5.71 | 5.98 | 5.76 | 6.47 | 5.93 | GI50 (SF-539): 6.26 µM; GI50 (KM12): 7.41 µM; GI50 (NCI-H23): 6.67 µM; GI50 (RPMI-8226): 9.91 µM |
